High-throughput results: PubChem BioAssay, Johns Hopkins Ion Channel Center
Hits are enriched below; roughly 4.1% of the tested compounds scored in any of these assays.
MrgX1 allo act – positive allosteric modulators of MrgX1, primary screen, HEK293 cells, Fluo-4 calcium flux; Mas-related G-protein coupled receptor member X1 (Homo sapiens), Q96LB2; FDSS; active compounds read high; B-score at 10 µM; 0.63% of 310,000 active; AID 588675, 2011;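 active means plate-corrected calcium response at least 3 library SD above typical, normal starting fluorescence, not activating the receptor alone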;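 further: compound read alongside a low EC10 to EC30 dose of BAM8-22 agonist; peak minus trough fluorescence over baseline measured at the second addition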
Target sequence (Q96LB2 whole entry, looked up): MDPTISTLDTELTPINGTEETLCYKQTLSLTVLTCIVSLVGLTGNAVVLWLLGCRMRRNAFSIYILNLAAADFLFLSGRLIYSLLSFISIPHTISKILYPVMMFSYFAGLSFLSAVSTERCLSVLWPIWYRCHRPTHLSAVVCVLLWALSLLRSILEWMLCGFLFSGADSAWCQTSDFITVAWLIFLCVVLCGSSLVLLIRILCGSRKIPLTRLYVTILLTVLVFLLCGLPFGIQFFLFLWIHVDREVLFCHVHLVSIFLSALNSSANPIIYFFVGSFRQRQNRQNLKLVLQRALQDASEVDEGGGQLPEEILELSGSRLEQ
MrgX1 antagonist – antagonists of human MrgX1 receptor, primary screen, HEK293 cells, Fluo-4 calcium flux; Mas-related G-protein coupled receptor member X1 (Homo sapiens), Q96LB2; BAM8-22 antagonism; active compounds read low; B-score at 10 µM; 1.3% of 310,000 active;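 active means calcium-response B-score plate-corrected more than 3 library SD below zero, starting fluorescence within 5 deviations, no agonist response on first addition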;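 further: peak minus trough fluorescence over baseline after final BAM8-22 challenge near maximal dose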
RGS4 block – RGS4 inhibitors, primary screen, cell-based, HEK293 M3R inducible RGS4, calcium flux | 0.45% of 310,000 active | Fluo-4 calcium flux; active compounds read high; triggered by carbachol at its EC20 | B-score at 10 µM | Regulator of G-protein signaling 4 (Homo sapiens), P49798 | AID 463165, 2010;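 active means B-score, a plate-corrected calcium signal, over three deviations above library mean, with baseline fluorescence within five deviations of library mean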;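 further: RGS4 expression induced by doxycycline in cells with stable M3 receptor; B-score is computed from the integrated fluorescence ratio over baseline after carbachol; higher B-score means a larger calcium signal and so more RGS4 inhibition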
Target sequence (P49798 whole entry, looked up): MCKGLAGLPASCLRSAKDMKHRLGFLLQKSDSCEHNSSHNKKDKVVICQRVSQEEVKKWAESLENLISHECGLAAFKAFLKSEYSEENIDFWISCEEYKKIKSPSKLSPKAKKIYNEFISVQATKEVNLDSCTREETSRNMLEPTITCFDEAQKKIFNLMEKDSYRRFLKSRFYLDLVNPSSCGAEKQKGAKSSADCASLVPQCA
Kir21 inh – inhibitors of mouse Kir2.1 inward-rectifier potassium channel; Inward rectifier potassium channel 2 (Mus musculus), P35561; B-score at 10 µM; 0.85% of 310,000 active; HEK293-Kir2.1, FluxOR thallium flux fluorescence; active compounds read low;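 active means fluorescence ratio B-score at or below minus 3 SD of library scores, with starting-brightness B-score within 2 SD, cut at about -4.2 in these data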;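 further: channel flux triggered by added potassium and thallium sulfate stimulus; B-score of peak minus minimum fluorescence over baseline after thallium stimulus; more negative B-score means stronger Kir2.1 block with less thallium influx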
MrgX1 ag – agonists of human MrgX1 receptor, primary screen, HEK293 cells, Fluo-4 calcium flux; 0.44% of 310,000 active; B-score at 10 µM; Fluo-4 calcium fluorescence, agonist mode; active compounds read high; Mas-related G-protein coupled receptor member X1 (Homo sapiens), Q96LB2;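 active means calcium response B-score plate-corrected fluorescence ratio at least 3 library SD, with starting fluorescence B-score inside 5 SD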
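Material: MrgX1-expressing HEK293 cells; input: 15,000 cells per well; doses: test compound given as first of three sequential additions; schedule: overnight plating before 1 h dye loading; technique: Fluo-4 NW calcium-flux fluorescence, kinetic read; evaluation: baseline-normalised fluorescence change ratio, B-scored; control set: plate-wise positive and negative controls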
RGS4 act – RGS4 potentiators or activators, primary screen, cell-based, HEK293 M3R inducible RGS4, calcium flux; carbachol calcium flux Fluo4; active compounds read low; B-score at 10 µM; 0.92% of 310,000 active;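 active means B-score of the integrated calcium signal more than 4 SD below the library mean, with starting fluorescence not abnormally high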;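 further: negative B-score means reduced calcium response which marks RGS4 activation or potentiation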
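Detection: kinetic calcium fluorescence imaging with Fluo4-AM dye, 2 µM / Material: HEK293 cells with stable M3R and inducible RGS4 / Schedule: recording 10 s baseline at 1 Hz, 100 s post-agonist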
RGS4 block valid – enhanced carbachol calcium response, M3R/RGS4 cells, RGS4 inhibitor project, cell-based, validation screen, HEK293 M3R/RGS4, calcium flux; shares compounds with RGS4 block; carbachol calcium Fluo-4 fluorescence; carbachol added at its EC20; 0 = buffer wells, 100 = carbachol control; calcium response, % at 10 µM; 65% of 1,700 active;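 active means duplicate-averaged calcium response above the buffer-only control mean plus 5 SD of those controls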;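 further: integrated fluorescence ratio F max minus min over baseline F0; higher response in RGS4-induced cells means RGS4 inhibition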
M3R Ca ctr – carbachol calcium response in non-induced M3R cells, confirmation, counter-screen for RGS4 inhibitor project, cell-based, HEK293 M3R. shares compounds with RGS4 block. carbachol calcium Fluo-4; submaximal (EC20) carbachol stimulus; buffer wells 0%, carbachol control wells 100%. activity (percent), % at 10 µM. 20% of 1,900 active. AID 493000, 2010; call rule not given here;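 further: RGS4 induction absent so cells express M3R without RGS4; higher means more calcium signal and flags a non-specific hit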
M3R basal Ca ctr – second RGS4 inhibitor counter-screen in uninduced cells lacking carbachol; calcium response (agonist-mode artifact), % at 10 µM; 22% of 1,900 active; HEK293 M3R/RGS4 non-induced, Fluo-4 calcium, no carbachol; normalised: buffer wells 0%, carbachol wells 100%; shares compounds with RGS4 block;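 active means duplicate-averaged calcium rise in uninduced cells above buffer wells' mean plus 5 SD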
Active calls of the source: *; i = inactive; nt = not tested or not shown.

SMILES	MrgX1 allo act	MrgX1 antagonist	RGS4 block	Kir21 inh	MrgX1 ag	RGS4 act	RGS4 block valid	M3R Ca ctr	M3R basal Ca ctr
O=C(/C=C/c1ccccn1)c1cc(Br)ccc1O	i	i	7*	0.41	i	i	12%*	36%*	i
COc1ccc(N(Cc2cc3ccc(C)cc3[nH]c2=O)C(=O)c2ccco2)cc1	i	i	i	0.51	i	i	i	i	i
COc1ccc(/C=C/C(=O)c2c(O)ccc3c(C)cc(=O)oc23)cc1	i	i	i	-2.1	i	i	i	i	i
O=C(N/N=C/c1ccc(O)cc1O)/C(=C/c1ccccc1)CCO	i	i	9.6*	0.32	i	i	53%*	38%*	i
CCn1c2ccccc2c2cc(/C=N/NC(=O)c3ccc(O)cc3)ccc21	i	-6.3*	i	-4.4*	i	i	nt	i	i
Cc1ccc(/C=N/Nc2cc(C)nc(NCc3ccccc3)n2)cc1	i	i	i	-0.3	i	i	nt	nt	nt
Cc1ccccc1NC(=O)Cn1nnc(-c2ccc(N3CCOCC3)cc2)n1	i	i	i	0.01	i	i	nt	nt	nt
O=c1c2ccccc2nc2c3ccccc3c(NCc3ccccn3)nn12	i	i	14*	0.14	i	i	12%*	i	i
CCOC(=O)[C@@H]1[C@H]2COc3ccccc3[C@H]2N2C(=O)N(c3ccc(Cl)cc3)C(=O)[C@]12C	i	i	i	0	i	i	i	i	i
Cc1ccc(-c2nc3cnccn3c2Nc2ccccc2)o1	i	i	10*	-0.01	i	i	i	i	i
Cc1ccc(-c2ccnc3c(Br)c(C)nn23)cc1	i	i	i	-1	i	i	i	i	i
N#Cc1c(N2CCOCC2)nc(-c2ccco2)c2c1CCCC2	i	i	i	1.3	i	i	i	i	i
COc1cccc(-c2nc(CS(=O)(=O)CC(=O)Nc3ccc(F)cc3F)c(C)o2)c1	i	i	i	-1.6	i	i	nt	nt	nt
CCOc1ccccc1CNS(=O)(=O)c1ccc2c(c1)oc(=O)n2C	i	i	i	-2.2	i	i	nt	nt	nt
O=C(/C(=C(\O)c1ccccc1)c1nc2ccccc2[nH]1)c1ccccc1	i	i	i	0.11	i	i	nt	nt	nt
